Test results from ChEMBL document CHEMBL4020790, “Quinazolinone derivatives as inhibitors of homologous recombinase RAD51” (Bioorg Med Chem Lett, 2017).
Calls of active or inactive are those of the source. The calls are words filed in the database; no cut-off is given here.

How the values were obtained:
MDA-MB-231 [1] = test: Cytotoxicity against human MDA-MB-231 cells assessed as decrease in cell viability after 120 hrs by MTS assay; assay type: functional, cell-based; conditions: MDA-MB-231, 120 h
HCC1937 = test: Cytotoxicity against human HCC1937 cells assessed as decrease in cell viability after 120 hrs by MTS assay; assay type: functional, cell-based; conditions: HCC1937, 120 h
[2] = target: T1, DNA repair protein RAD51 homolog 1 (Homo sapiens) (UniProt Q06609); test: Inhibition of RAD51 in human MDA-MB-231 cells assessed as reduction in DNA damage-induced RAD51 foci formation at 10 uM incubated for 16 hrs followed by 6-Gy gamma-irradiation measured after 6 hrs by immunofluoresent assay; assay type: cell-based
T1 sequence (whole entry): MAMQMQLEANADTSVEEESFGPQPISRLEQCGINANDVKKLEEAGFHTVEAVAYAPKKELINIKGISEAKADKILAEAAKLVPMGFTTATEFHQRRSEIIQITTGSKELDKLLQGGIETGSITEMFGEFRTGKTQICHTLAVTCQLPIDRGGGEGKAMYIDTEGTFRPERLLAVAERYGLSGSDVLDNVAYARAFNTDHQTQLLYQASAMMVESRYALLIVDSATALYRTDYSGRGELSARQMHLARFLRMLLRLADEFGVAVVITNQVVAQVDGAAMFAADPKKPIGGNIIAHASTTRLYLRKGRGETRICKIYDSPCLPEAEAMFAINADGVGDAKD
How it was run: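 MDA-MB-231 cells given 10 μM compound, then 6 Gy irradiation; RAD51 foci scored by immunofluorescence, with the read-out taken as the ratio of RAD51-positive to γH2AX-positive cells.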

SUM-159-PT = test: Cytotoxicity against human SUM159PT cells assessed as decrease in cell viability after 120 hrs by MTS assay; assay type: functional, cell-based
MDA-MB-231 [3] = test: Cytotoxicity against human MDA-MB-231 cells assessed as decrease in cell viability at 10 uM in presence of 6-Gy gamma-irradiation measured up to 120 hrs by CellTiter96 AQueous one solution cell proliferation assay; assay type: functional, cell-based
How it was run: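 MDA-MB-231 cells given 10 μM compound with or without 6 Gy irradiation; proliferation followed over a 120 h time course and expressed as mean % proliferation from 3 independent experiments; area under the curve calculated from the proliferation data.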

Hs-578T = test: Cytotoxicity against human Hs578T cells assessed as decrease in cell viability after 120 hrs by MTS assay; assay type: functional, cell-based
BT-549 = test: Cytotoxicity against human BT549 cells assessed as decrease in cell viability after 120 hrs by MTS assay; assay type: functional, cell-based; conditions: BT-549, 120 h
MDA-MB-231 [4] = test: Cytotoxicity against human MDA-MB-231 cells assessed as decrease in cell viability at 10 uM measured up to 120 hrs by CellTiter96 AQueous one solution cell proliferation assay; assay type: functional, cell-based
How it was run: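 MDA-MB-231 cells exposed to 10 μM compound with or without 6 Gy irradiation; proliferation followed over a 120 h time course and expressed as mean % proliferation from 3 independent experiments; area under the curve derived from the proliferation data.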

MCF-10A = test: Cytotoxicity against human MCF10A cells assessed as decrease in cell viability after 120 hrs by MTS assay; assay type: cell-based
MDA-MB-468 = test: Cytotoxicity against human MDA-MB-468 cells assessed as decrease in cell viability after 120 hrs by MTS assay; assay type: functional, cell-based; conditions: MDA-MB-468, 120 h
MDA-MB-436 = test: Cytotoxicity against human MDA-MB-436 cells assessed as decrease in cell viability after 120 hrs by MTS assay; assay type: functional, cell-based; conditions: MDA-MB-436, 120 h
[5] = target: T1, DNA repair protein RAD51 homolog 1 (Homo sapiens); test: Binding affinity to recombinant human RAD51 at 100 uM by SPR method

## O=c1c2ccccc2nc(/C=C/c2cccnc2)n1Cc1ccc(Cl)cc1
MDA-MB-231 [1]
  IC50: 6.7 µM
HCC1937
  IC50: 13.7 µM
[2]
  inhibition: Active
SUM-159-PT
  IC50: 5.5 µM
MDA-MB-231 [3]
  Activity: Active
Hs-578T
  IC50: 4.2 µM
BT-549
  IC50: 6.4 µM
MDA-MB-231 [4]
  Activity: inactive
MCF-10A
  IC50: 48.3 µM
MDA-MB-468
  IC50: 5.7 µM
MDA-MB-436
  IC50: 4.1 µM
[5]
  Activity: Active

## O=c1c2ccccc2nc(/C=C/c2cccnc2)n1CC1CCCCC1
[2]
  inhibition: Active

## O=c1c2ccccc2nc(/C=C/c2cccnc2)n1Cc1ccccc1
MDA-MB-231 [1]
  IC50: 11.1 µM
HCC1937
  IC50: 89.1 µM
SUM-159-PT
  IC50: 84.1 µM
MDA-MB-231 [3]
  Activity: Active
Hs-578T
  IC50: 9.6 µM
BT-549
  IC50: 35.4 µM
MCF-10A
  IC50: 47.7 µM
MDA-MB-468
  IC50: 10.2 µM
MDA-MB-436
  IC50: 5.7 µM
